The values below come from ChEMBL document CHEMBL1139365, “Inhibition of MDR1 activity in vitro by a novel class of diltiazem analogues: toward new candidates” (J Med Chem, 2009).

Test [1] relates to A2780. Nature of the test: Antiproliferative activity against human A2780 cells after 3 days by MTT assay. The format is functional, cell-based. The note with it: for IC50: Homo sapiens, A2780, 72 h. In short, it runs like this:
(§1)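 Cells plated 6–8 h in 96-well plates. Compound alone, in duplicate at ≥5 concentrations (3-fold serial dilutions, top 100 μM), with final DMSO […] after predilution in FCS. After 3 days, MTT 4 h at 37 °C, formazan dissolved in DMSO, A540. IC50 taken from single dose–response curves; 3–4 experiments. A2780/DX3 kept doxorubicin-free 2–3 days beforehand.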

Test [2] is described as follows: Antiproliferative activity against human A2780/DX3 cells after 3 days by MTT assay. The format is functional, cell-based. The note with it: for IC50: Homo sapiens, A2780/DX3, 72 h. In short, it runs like this: as §1
The subject of test [3] is A2780 ADR. Nature of the test: Reversal of P-gp 170-mediated multidrug resistance in human A2780/DX3 cells assessed as reduction in doxorubicin IC50 at IC5 pretreated for 6 hrs before doxorubicin administration measured after 3 days by MTT assay. The format is cell-based. Also noted: scale not given: the % may be the effect or the level left. In short, it runs like this: (§2)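 A2780/DX3 cells went into medium holding the modulator at its MTT-derived 0% or 5% growth-inhibition concentration. Doxorubicin (30–0.048 μM serial dilutions, modulator kept constant) was added 6 h later. MTT (2 mg/mL) was added after 3 days for 4 h at 37 °C, formazan dissolved in DMSO, A540 read. IC50 came from dose–response curves, repeated 4–6 times. % reduction is versus doxorubicin alone in the same experiment. Kruskal–Wallis/Mann–Whitney tests.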

Test [4] concerns A2780 ADR. Nature of the test: Reversal of P-gp 170-mediated multidrug resistance in human A2780/DX3 cells assessed as reduction in doxorubicin IC50 at IC0 pretreated for 6 hrs before doxorubicin administration measured after 3 days by MTT assay. Format: cell-based. More on the design: scale not given: the % may be the effect or the level left. In short, it runs like this:
as §2

The test system of test [5] is A2780 ADR. Nature of the test: Reversal of P-gp 170-mediated multidrug resistance in human A2780/DX3 cells assessed as increase in intracellular doxorubicin accumulation at 5 times IC5 pretreated for 2 hrs before doxorubicin administration measured after 2 hrs by flow cytometry. The format is cell-based. In short, it runs like this:
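A2780/DX3 cells (kept in 0.1 μM doxorubicin, drug withdrawn 2–3 days before use) seeded in flasks, grown 24 h to 75–85% confluence. Modulator given at five times the 5%-growth-inhibition concentration for 2 h, then 10 μM doxorubicin for 2 h more. Cells trypsinized, fixed in 3.7% paraformaldehyde/2% sucrose in PBS. Flow cytometry, 488 nm excitation, 575 nm bandpass. Read-out is MFI, with % increase taken from the MFI ratio to doxorubicin alone.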

A short description of test [6]: Down regulation of P-gp 170 expression in human A2780/DX3 cells after 72 hrs by flow cytometry. Format: functional, cell-based. In short, it runs like this: (§3)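 Cells exposed 72 h to compound at concentrations giving 5% or 0% growth inhibition. Then washed in PBS/2% FCS; 2.5 × 10^5 cells stained at 4 °C with anti-Pgp MM4.17 monoclonal, then FITC goat anti-mouse IgG, and analysed by flow cytometry.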

Test [7] deals with A2780. Nature of the test: Down regulation of P-gp 170 expression in human A2780 cells after 72 hrs by flow cytometry. The format is functional, cell-based. In short, it runs like this:
as §3

Test [8] concerns A2780. Nature of the test: Antiproliferative activity against human A2780 cells at 2.20 uM after 3 days by MTT assay. Format: functional. The conditions noted are these: A2780, 72 h.
The nature of test [9]: Antiproliferative activity against human A2780/DX3 cells at 2.40 uM after 3 days by MTT assay. Format: functional. The note with it: A2780/DX3, 72 h.
Test [10] concerns A2780. Nature of the test: Antiproliferative activity against human A2780 cells at 0.15 uM after 3 days by MTT assay. The format is functional. The conditions noted are these: A2780, 72 h.
Test [11] can be described thus: Antiproliferative activity against human A2780/DX3 cells at 0.3 uM after 3 days by MTT assay. The format is functional. The conditions noted are these: A2780/DX3, 72 h.
The test system of test [12] is A2780. Nature of the test: Antiproliferative activity against human A2780 cells at 12.2 uM after 3 days by MTT assay. The format is functional. The note with it: A2780, 72 h.
A short description of test [13]: Antiproliferative activity against human A2780/DX3 cells at 1.0 uM after 3 days by MTT assay. Format: functional. The conditions noted are these: A2780/DX3, 72 h.
The test system of test [14] is A2780. Nature of the test: Antiproliferative activity against human A2780 cells at 1.2 uM after 3 days by MTT assay. Format: functional. The conditions noted are these: A2780, 72 h.
Test [15] relates to A2780. Nature of the test: Antiproliferative activity against human A2780 cells at 1.3 uM after 3 days by MTT assay. Format: functional. The conditions noted are these: A2780, 72 h.
The nature of test [16]: Antiproliferative activity against human A2780/DX3 cells at 1.23 uM after 3 days by MTT assay. The format is functional. The conditions noted are these: A2780/DX3, 72 h.
Test [17] has as its system A2780. Nature of the test: Antiproliferative activity against human A2780 cells at 0.72 uM after 3 days by MTT assay. The conditions noted are these: A2780, 72 h. The format is functional.
Test [18] can be described thus: Antiproliferative activity against human A2780/DX3 cells at 4.5 uM after 3 days by MTT assay. The conditions noted are these: A2780/DX3, 72 h. The format is functional.
For test [19], the system named is A2780. Nature of the test: Antiproliferative activity against human A2780 cells at 0.23 uM after 3 days by MTT assay. The conditions noted are these: A2780, 72 h. Format: functional.
Test [20] can be described thus: Antiproliferative activity against human A2780/DX3 cells at 1.88 uM after 3 days by MTT assay. The format is functional. The note with it: A2780/DX3, 72 h.

SMILES strings stand for the structures. Calls of active or inactive are those of the source. The rule behind the calls is not given here. A value given as a limit tells only on which side of the number the result lay.

As for `CC/C=C\COC1(c2ccc(Cl)cc2)SC=C(C)n2c1noc2=O` (stereo not given), the IC5 in the test on A2780 [1] is 3.5 µM; in test [2], 20.7 µM. In addition, the IC50 with A2780 [1] is 55 µM; in test [2], 103 µM. For the same compound, the Activity is -47% in the test with A2780 ADR [3], -9% with A2780 ADR [4] and 429% with A2780 ADR [5]. For the same compound, the outcome (in test [6]; in the test with A2780 [7]) was inactive. This compound also displayed an inhibition at 2.2 µM in the test on A2780 [8] of 0%. This compound gave an inhibition at 2.4 µM in [9] of 0%.
For `CC/C=C/COC1(c2ccc(Cl)cc2)SC=C(C)n2c1noc2=O` (stereo not given), the results for the IC5 (in the test on A2780 [1]; in test [2]) were 1.26 µM and 2.5 µM, respectively. For the same compound, the IC50 with A2780 [1] was determined as 55 µM; in test [2] it was 88 µM. Moreover, the results for the Activity in the test on A2780 ADR [3], in the test with A2780 ADR [4] and in the test with A2780 ADR [5] were -1%, 2% and less than 48%, respectively. Moreover, the inhibition at 0.15 µM in the test with A2780 [10] amounted to 0%. At 0.3 µM the inhibition in test [11] was 0%.
As for `CCCCOC1(c2ccc(Cl)cc2)SC=C(C)n2c1noc2=O` (stereo not given), the IC5 is 19.7 µM in the test on A2780 [1] and 2.2 µM in [2]. The IC50 was 89 µM with A2780 [1] and 49 µM in [2]. In addition, the Activity was -16% with A2780 ADR [3], -21% with A2780 ADR [4] and less than 48% in the test with A2780 ADR [5]. The compound also yielded an inhibition at 12.2 µM in the test on A2780 [12] of 0%. Further, 1 µM produced 0% inhibition in test [13].
For `CCCCOC1(c2ccc(Br)cc2)SC=C(C)n2c1noc2=O` (stereo not given), the results for the IC5 (with A2780 [1]; in test [2]) were 7.7 µM and 3.2 µM, respectively. Besides, the IC50 came out at 82 µM in the test with A2780 [1] and 78 µM in test [2]. Moreover, the Activity is 3% in the test on A2780 ADR [3], 3% in the test on A2780 ADR [4] and less than 48% with A2780 ADR [5]. Further, at 1.2 µM the inhibition with A2780 [14] was 0%. Moreover, the inhibition at 1 µM in test [13] amounted to 0%.
With `CC/C=C/COC1(c2ccc(Br)cc2)SC=C(C)n2c1noc2=O` (stereo not given), in the test on A2780 [15], 1.3 µM produced 0% inhibition. Besides, the IC5 in the test with A2780 [1] turned out to be 1.9 µM; in test [2], 2.45 µM. Moreover, the IC50 is 59 µM in the test with A2780 [1] and 111 µM in [2]. Besides, the values for the Activity in the test with A2780 ADR [3], with A2780 ADR [4] and with A2780 ADR [5] were -23%, -8% and less than 48%, respectively. Besides, in test [16], testing at 1.23 µM gave an inhibition of 0%.
In the case of `CCCCCCCCCCCCCCCOC1(c2ccc(Cl)cc2)SC=C(C)n2c1noc2=O` (stereo not given), the values for the IC5 (with A2780 [1]; in [2]) were 2.1 µM and 14.6 µM, respectively. In addition, the 50% inhibitory concentration (IC50) (in the test with A2780 [1]; in [2]) was more than 100 µM each time. Also, the results for the Activity with A2780 ADR [3], in the test with A2780 ADR [4] and with A2780 ADR [5] were -13%, -14% and less than 48%, respectively. Moreover, in the test on A2780 [17], the inhibition at 0.72 µM turned out to be 0%. The same compound yielded an inhibition at 4.5 µM in test [18] of 0%.
As to `CCCCCCCCCCCCCCCCCCOC1(c2ccc(Br)cc2)SC=C(C)n2c1noc2=O` (stereo not given), the IC5 in the test on A2780 [1] was 0.9 µM; in test [2] it was 4.9 µM. Further, the IC50 (in the test on A2780 [1]; in [2]) was more than 100 µM each time. Besides, the Activity with A2780 ADR [3] was -22%; in the test on A2780 ADR [4], -21%; in the test with A2780 ADR [5] it was less than 48%. In addition, the inhibition at 0.23 µM in the test with A2780 [19] is 0%. Also, the inhibition at 1.88 µM in test [20] amounted to 0%.
